Source: PMC6210075 (ACS Omega, 2018)
Each block holds one compound with its values, some of them ahead of it.

Legend:
serine hydrolases [1] = biological target: T1, serine hydrolases (Mus musculus, UniProt O08914); test: Activity-based protein profiling; type: biochemical; settings: mouse brain tissue homogenate, inhibitor 20 µM
T1 sequence (O08914 1-579): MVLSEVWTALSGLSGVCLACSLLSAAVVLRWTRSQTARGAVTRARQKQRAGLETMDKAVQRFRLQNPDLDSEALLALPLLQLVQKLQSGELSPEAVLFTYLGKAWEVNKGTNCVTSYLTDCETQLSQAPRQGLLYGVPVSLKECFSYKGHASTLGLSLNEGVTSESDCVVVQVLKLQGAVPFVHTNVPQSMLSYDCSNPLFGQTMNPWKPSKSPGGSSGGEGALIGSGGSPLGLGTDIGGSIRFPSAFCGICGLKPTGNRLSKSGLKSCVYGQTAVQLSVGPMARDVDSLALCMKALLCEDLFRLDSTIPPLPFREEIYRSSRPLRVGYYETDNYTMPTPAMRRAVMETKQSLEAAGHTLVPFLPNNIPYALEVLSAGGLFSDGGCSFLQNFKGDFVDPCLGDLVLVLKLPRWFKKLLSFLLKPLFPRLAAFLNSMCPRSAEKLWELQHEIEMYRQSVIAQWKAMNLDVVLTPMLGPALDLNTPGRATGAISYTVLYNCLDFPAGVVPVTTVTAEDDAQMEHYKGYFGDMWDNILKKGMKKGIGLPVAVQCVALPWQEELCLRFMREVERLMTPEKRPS

serine hydrolases [2] = test: Activity-based protein profiling; type: biochemical, mouse; settings: mouse liver tissue homogenate, inhibitor 20 µM
human FAAH [3] = biological target: T2, human FAAH (Homo sapiens, UniProt O00519); test: FAAH fluorescent inhibition assay; type: biochemical; settings: for decrease in activity/potency toward FAAH: compared to PF-750
T2 sequence (O00519 1-579): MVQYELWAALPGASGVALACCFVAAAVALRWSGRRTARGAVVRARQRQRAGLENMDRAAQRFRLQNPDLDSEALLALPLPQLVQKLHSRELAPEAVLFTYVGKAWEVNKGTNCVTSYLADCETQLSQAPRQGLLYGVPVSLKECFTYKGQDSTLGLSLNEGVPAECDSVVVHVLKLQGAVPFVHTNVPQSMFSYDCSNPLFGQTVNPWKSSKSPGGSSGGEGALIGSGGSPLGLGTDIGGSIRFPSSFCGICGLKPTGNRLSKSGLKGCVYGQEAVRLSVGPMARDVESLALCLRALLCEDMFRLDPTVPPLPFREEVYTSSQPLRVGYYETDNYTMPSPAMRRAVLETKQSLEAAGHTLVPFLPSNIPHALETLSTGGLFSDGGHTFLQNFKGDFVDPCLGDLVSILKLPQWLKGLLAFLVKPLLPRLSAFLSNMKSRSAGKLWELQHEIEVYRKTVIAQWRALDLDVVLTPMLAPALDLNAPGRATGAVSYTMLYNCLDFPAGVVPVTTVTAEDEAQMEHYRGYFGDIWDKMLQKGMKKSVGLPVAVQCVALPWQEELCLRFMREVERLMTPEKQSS

human sEH [4] = biological target: T3, human sEH (Homo sapiens, UniProt P34913); test: sEH fluorescent inhibition assay; type: biochemical; settings: compared to PF-750
T3 sequence (P34913 1-555): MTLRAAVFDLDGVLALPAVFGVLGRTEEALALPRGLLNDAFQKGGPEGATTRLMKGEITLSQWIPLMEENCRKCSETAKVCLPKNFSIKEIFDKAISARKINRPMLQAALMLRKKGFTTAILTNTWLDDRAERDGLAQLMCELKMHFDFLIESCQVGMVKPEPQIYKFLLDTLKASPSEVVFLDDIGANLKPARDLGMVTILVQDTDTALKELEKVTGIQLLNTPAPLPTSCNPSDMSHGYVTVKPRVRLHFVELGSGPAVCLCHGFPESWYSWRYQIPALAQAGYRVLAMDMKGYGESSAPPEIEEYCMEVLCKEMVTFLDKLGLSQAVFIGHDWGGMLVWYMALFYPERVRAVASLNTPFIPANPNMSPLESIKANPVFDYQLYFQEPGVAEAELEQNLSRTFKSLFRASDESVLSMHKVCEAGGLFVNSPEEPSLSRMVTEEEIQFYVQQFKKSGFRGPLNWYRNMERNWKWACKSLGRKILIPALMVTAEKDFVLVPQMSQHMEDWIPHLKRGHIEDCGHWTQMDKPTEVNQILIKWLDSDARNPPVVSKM

[5] = Cassette dosing pharmacokinetics in rats; type: in vivo; settings: male, Sprague-Dawley, rat, whole blood, po, 1 mg/kg
Summary of the method: (§1)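 Test compounds were given as a cassette cocktail at 1 mg/kg each, p.o. in PEG300, to groups of 4 rats or 4 mice. Blood was taken by tail vein at set intervals and group averages were used.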

human sEH [6] = biological target: T3, human sEH; test: FRET-based displacement assay for inhibitor dissociation from sEH; type: binding
[7] = Cassette dosing pharmacokinetics in mice; type: in vivo; settings: male, Swiss Webster, mouse, whole blood, po, 1 mg/kg
Summary of the method: as §1

human FAAH [8] = biological target: T2, human FAAH; test: Ki and kinact determination on FAAH; type: biochemical
Summary of the method: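 Crude baculovirus-expressed recombinant FAAH (High Five cell S9 fraction in 50 mM Tris/HCl pH 8.0, 1 mM CHAPS, 10% glycerol). OMP (100 μM final) was mixed with a range of test compound concentrations and held 5 min at 37 °C.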

rat FAAH = biological target: T4, rat FAAH (Rattus norvegicus, UniProt P97612); test: FAAH fluorescent inhibition assay, rat brain microsomes; type: biochemical; settings: FAAH IC50 (5 min pre-incubation), 5 min pre-incubation
T4 sequence (P97612 1-579): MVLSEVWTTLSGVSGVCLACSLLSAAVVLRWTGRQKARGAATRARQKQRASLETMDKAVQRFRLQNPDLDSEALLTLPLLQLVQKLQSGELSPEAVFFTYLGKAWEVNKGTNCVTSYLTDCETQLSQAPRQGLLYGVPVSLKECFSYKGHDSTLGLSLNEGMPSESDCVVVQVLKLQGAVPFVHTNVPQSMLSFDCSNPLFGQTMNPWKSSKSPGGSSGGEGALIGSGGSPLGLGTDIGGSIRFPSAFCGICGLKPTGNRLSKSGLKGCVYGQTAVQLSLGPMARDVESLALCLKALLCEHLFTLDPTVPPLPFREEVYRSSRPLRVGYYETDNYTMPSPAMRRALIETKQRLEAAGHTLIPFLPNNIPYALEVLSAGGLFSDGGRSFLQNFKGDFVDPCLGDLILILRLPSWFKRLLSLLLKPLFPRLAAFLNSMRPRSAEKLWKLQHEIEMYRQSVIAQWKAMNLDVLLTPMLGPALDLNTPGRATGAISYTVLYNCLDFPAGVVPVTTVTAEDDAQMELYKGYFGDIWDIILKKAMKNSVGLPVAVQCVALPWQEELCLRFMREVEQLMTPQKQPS
Summary of the method: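 Rat brain microsomes: tissue homogenized in 20 mM phosphate (pH 7.4, 5 mM EDTA), spun at 9000g for 20 min, then 100 000g for 1 h, and stored at −80 °C. OMP (100 μM final) in 0.1 M sodium phosphate pH 8, 0.1 mg/mL BSA, 2% DMSO, 37 °C. Fluorescence (ex 303/em 394 nm) read every 30 s for 10 min. No-enzyme background subtracted. IC50 from linear regression of log[I] vs % remaining activity; triplicates.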

mouse FAAH = biological target: T5, mouse FAAH (Mus musculus, UniProt O08914); test: FAAH fluorescent inhibition assay, mouse crude tissue homogenate; type: biochemical; settings: FAAH IC50 (5 min pre-incubation)
T5 sequence (O08914 1-579): T1 sequence (O08914 1-579)

- decrease in activity/potency toward FAAH (human FAAH [3]): 3 fold
Compound: O=C(Nc1ccc(Cl)cc1)N1CCC(Cc2cnc3ccccc3c2)CC1 [compound 2]

- AUC [5]: 0.74 µM·h
- Cmax [5]: 66 nM
- t1/2 (half-life on the enzyme) (human sEH [6]; human sEH): 9.9 min
- koff (human sEH [6]; read-out: koff × 10^–3): 1.2 s⁻¹
- AUC [7]: 0.75 µM·h
- Cmax [7]: 65 nM
- Ki (human FAAH [8]): 0.037 µM
- kinact (human FAAH [8]): 0.000317 s⁻¹
- kinact/KI (human FAAH [8]): 500000 M⁻¹ s⁻¹
- IC50 (rat FAAH): > 10 µM
- IC50 (mouse FAAH): > 10 µM
Compound: O=C(Nc1ccc(C(F)(F)F)cc1)N1CCC(Cc2cccc(Oc3ccc(C(F)(F)F)cn3)c2)CC1 [compound 13]
- intensity of the FAAH band (ABPP) (serine hydrolases [1]): does not appear to fully inhibit the band corresponding to FAAH
- other serine hydrolase bands (ABPP) (serine hydrolases [2]): neither 11, 13, 14, 18, nor PF-3845 had any effect on the intensity of other bands

The remaining lines, values behind:

Compound: NC(=O)c1cccc(-c2cccc(OC(=O)NC3CCCCC3)c2)c1 [URB597, cyclohexyl carbamic acid 3′-carbamoyl-biphenyl-3-yl ester, reference compound]
- intensity of the FAAH band (ABPP) (serine hydrolases [1]): reduced
- other serine hydrolase bands (ABPP) (serine hydrolases [2]): reduced the intensity of a band around 62.5 kDa

Compound: O=C(Nc1ccc(F)cc1)N1CCC(Cc2cnc3ccccc3c2)CC1 [compound 1]
- decrease in activity/potency toward FAAH (human FAAH [3]): 5 fold
- increase in activity/potency toward sEH (human sEH [4]): 7 fold

Compound: O=C(Nc1ccccc1F)N1CCC(Cc2cnc3ccccc3c2)CC1 [compound 3]
- decrease in activity/potency toward FAAH (human FAAH [3]): 3 fold

Compound: COc1ccc(NC(=O)N2CCC(Cc3cnc4ccccc4c3)CC2)cc1 [compound 5]
- increase in activity/potency toward sEH (human sEH [4]): 5 fold

Compound: COc1ccc(NC(=O)N2CCC(Cc3ccc4ccccc4c3)CC2)cc1 [compound 8]
- increase in activity toward FAAH (human FAAH [3]; compared to 5 (3-quinoline)): 4 fold
